Assays:
[1] = Autosampler; format: in vitro ADME, human; conditions: plasma, n = 6
[2] = Long-term stability; format: in vitro ADME, human; conditions: DBS, Long-term (−80 degrees) for 30 d, n = 6
[3] = Freeze–thaw stability; format: in vitro ADME, human; conditions: plasma, 3 F/T cycles, n = 6
[4] = Long-term stability; format: in vitro ADME, human; conditions: plasma, Long-term (−80 degrees) for 30 d, n = 6
How it was run: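 QC samples were stored at −80°C for 30 days before analysis. Plasma (20 µL) with I.S. (30 ng/mL) was precipitated with 150 µL water and 650 µL ACN, vortexed 5 min and centrifuged at 15,000g for 10 min. A hemaPEN DBS spot was extracted in 350 µL ACN with I.S. and centrifuged at 15,000g for 5 min. There were six replicates, 1 µL was injected for UHPLC-MS/MS MRM, and relative error was calculated versus nominal.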

[5] = system: EGFR/T790M; conditions: cited from earlier work
[6] = Bland–Altman comparison of plasma and hemaPEN DBS concentrations; format: in vivo, human; conditions: 15 patients with NSCLC
How it was run: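 Paired trough samples came from each patient: a finger-prick hemaPEN DBS, and venous EDTA blood drawn within 10 min that was spun at 2000g for 10 min, with plasma stored at −80°C. Both matrices were quantified by UHPLC-MS/MS, with AZ7550 calibrated using the labelled [¹³C²H₃] standard. Plasma and DBS values were compared by Bland–Altman analysis, with limits of agreement at ±1.96 SD of the mean difference.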

[7] = Freeze–thaw stability; format: in vitro ADME, human; conditions: DBS, 3 F/T cycles, n = 6
How it was run: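 QC samples were kept 8 hours at RT, then put through 3 freeze–thaw cycles: thaw 2 hours at RT, refreeze at −80°C for at least 12 hours. Plasma (20 µL) with I.S. was protein-precipitated with water/ACN and centrifuged 15,000g for 10 min. A DBS spot was extracted in ACN with I.S. and centrifuged 15,000g for 5 min. Six replicates were run on UHPLC-MS/MS, with relative error versus nominal.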

[8] = system: CYP3A4; conditions: preclinical data; cited from earlier work
[9] = Autosampler; format: in vitro ADME, human; conditions: DBS, n = 6
How it was run: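 DBS QC samples were made by filling hemaPEN capillaries from a blood drop onto precut disks and drying 1 hour at RT. Each spot (2.74 μL) was extracted in 350 µL ACN plus I.S. (30 ng/mL), vortexed, centrifuged at 15,000g, then shaken 1 hour at RT. Processed extracts were held in the autosampler at 4°C for 24 hours. Six replicates were read by UHPLC-MS/MS in positive MRM mode, with relative error taken against nominal.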

[10] = ref Rood et al, 30; cited from earlier work

Mean (measured concentration, stability) ([1]; nominal 1 ng/mL (LLOQ)): 1.04
RE (stability) ([1]; nominal 1 ng/mL (LLOQ)): 7.21%
Mean (measured concentration, stability) ([1]; nominal 3 ng/mL (LQC)): 2.96
RE (stability) ([1]; nominal 3 ng/mL (LQC)): −1.01%
Mean (measured concentration, stability) ([1]; nominal 30 ng/mL (MQC)): 29.32
RE (stability) ([1]; nominal 30 ng/mL (MQC)): −2.3%
Mean (measured concentration, stability) ([1]; nominal 270 ng/mL (HQC)): 279.56
RE (stability) ([1]; nominal 270 ng/mL (HQC)): 0.58%
Mean (measured concentration, stability) ([2]; nominal 1 ng/mL (LLOQ)): 1.1
RE (stability) ([2]; nominal 1 ng/mL (LLOQ)): 10.68%
Mean (measured concentration, stability) ([2]; nominal 3 ng/mL (LQC)): 2.91
RE (stability) ([2]; nominal 3 ng/mL (LQC)): 0.14%
Mean (measured concentration, stability) ([2]; nominal 30 ng/mL (MQC)): 30.08
RE (stability) ([2]; nominal 30 ng/mL (MQC)): −2.18%
Mean (measured concentration, stability) ([2]; nominal 270 ng/mL (HQC)): 269.97
RE (stability) ([2]; nominal 270 ng/mL (HQC)): 0.71%
Mean (measured concentration, stability) ([3]; nominal 1 ng/mL (LLOQ)): 1.14
RE (stability) ([3]; nominal 1 ng/mL (LLOQ)): 10.47%
Mean (measured concentration, stability) ([3]; nominal 3 ng/mL (LQC)): 3.02
RE (stability) ([3]; nominal 3 ng/mL (LQC)): 0.07%
Mean (measured concentration, stability) ([3]; nominal 30 ng/mL (MQC)): 28.84
RE (stability) ([3]; nominal 30 ng/mL (MQC)): −3.85%
Mean (measured concentration, stability) ([3]; nominal 270 ng/mL (HQC)): 269.25
RE (stability) ([3]; nominal 270 ng/mL (HQC)): −0.27%
Mean (measured concentration, stability) ([4]; nominal 1 ng/mL (LLOQ)): 1.15
RE (stability) ([4]; nominal 1 ng/mL (LLOQ)): 15.47%
Mean (measured concentration, stability) ([4]; nominal 3 ng/mL (LQC)): 2.91
RE (stability) ([4]; nominal 3 ng/mL (LQC)): −2.7%
Mean (measured concentration, stability) ([4]; nominal 30 ng/mL (MQC)): 29.39
RE (stability) ([4]; nominal 30 ng/mL (MQC)): −2.02%
Mean (measured concentration, stability) ([4]; nominal 270 ng/mL (HQC)): 270.31
RE (stability) ([4]; nominal 270 ng/mL (HQC)): 0.11%
Mean concentration difference between plasma and hemaPEN DBS (Bland–Altman) [6]: 0.4%
Mean (measured concentration, stability) ([7]; nominal 1 ng/mL (LLOQ)): 1.06
RE (stability) ([7]; nominal 1 ng/mL (LLOQ)): 8.95%
Mean (measured concentration, stability) ([7]; nominal 3 ng/mL (LQC)): 3.01
RE (stability) ([7]; nominal 3 ng/mL (LQC)): −0.43%
Mean (measured concentration, stability) ([7]; nominal 30 ng/mL (MQC)): 29.34
RE (stability) ([7]; nominal 30 ng/mL (MQC)): −2.24%
Mean (measured concentration, stability) ([7]; nominal 270 ng/mL (HQC)): 271.92
RE (stability) ([7]; nominal 270 ng/mL (HQC)): 0.24%
Mean (measured concentration, stability) ([9]; nominal 1 ng/mL (LLOQ)): 1.07
RE (stability) ([9]; nominal 1 ng/mL (LLOQ)): 7.15%
Mean (measured concentration, stability) ([9]; nominal 3 ng/mL (LQC)): 2.96
RE (stability) ([9]; nominal 3 ng/mL (LQC)): −1.11%
Mean (measured concentration, stability) ([9]; nominal 30 ng/mL (MQC)): 29.31
RE (stability) ([9]; nominal 30 ng/mL (MQC)): −2.7%
Mean (measured concentration, stability) ([9]; nominal 270 ng/mL (HQC)): 271.88
RE (stability) ([9]; nominal 270 ng/mL (HQC)): 0.69%
SMILES: C=CC(=O)Nc1cc(Nc2nccc(-c3cn(C)c4ccccc34)n2)c(OC)cc1N(C)CCN(C)C [Osimertinib]
Greater potency toward mutated EGFR/T790M than wild-type EGFR [5]: 200 ×
Metabolizing enzyme [8]: principally metabolized by cytochrome P450 (CYP3A4)
Degradation at RT [10]: rapid degradation

Source: publication PMC11078286 (Therapeutic Drug Monitoring, 2024)
